The values below come from ChEMBL document CHEMBL3739290, “Thioxo-dihydroquinazolin-one Compounds as Novel Inhibitors of Myeloperoxidase” (ACS Med Chem Lett, 2015).

Activity calls are given as the source filed them. The rule behind the calls is not given here. Where only a bound is given, the exact number is not on record here.

In general, IC50 refers to the concentration that gives 50% inhibition. As a reminder, the solubility (kinetic) is solubility judged after dilution from a stock solution rather than from solid.

The target in data set [1] is T1, Myeloperoxidase (Homo sapiens, UniProt P05164).
T1 sequence (P05164 whole entry): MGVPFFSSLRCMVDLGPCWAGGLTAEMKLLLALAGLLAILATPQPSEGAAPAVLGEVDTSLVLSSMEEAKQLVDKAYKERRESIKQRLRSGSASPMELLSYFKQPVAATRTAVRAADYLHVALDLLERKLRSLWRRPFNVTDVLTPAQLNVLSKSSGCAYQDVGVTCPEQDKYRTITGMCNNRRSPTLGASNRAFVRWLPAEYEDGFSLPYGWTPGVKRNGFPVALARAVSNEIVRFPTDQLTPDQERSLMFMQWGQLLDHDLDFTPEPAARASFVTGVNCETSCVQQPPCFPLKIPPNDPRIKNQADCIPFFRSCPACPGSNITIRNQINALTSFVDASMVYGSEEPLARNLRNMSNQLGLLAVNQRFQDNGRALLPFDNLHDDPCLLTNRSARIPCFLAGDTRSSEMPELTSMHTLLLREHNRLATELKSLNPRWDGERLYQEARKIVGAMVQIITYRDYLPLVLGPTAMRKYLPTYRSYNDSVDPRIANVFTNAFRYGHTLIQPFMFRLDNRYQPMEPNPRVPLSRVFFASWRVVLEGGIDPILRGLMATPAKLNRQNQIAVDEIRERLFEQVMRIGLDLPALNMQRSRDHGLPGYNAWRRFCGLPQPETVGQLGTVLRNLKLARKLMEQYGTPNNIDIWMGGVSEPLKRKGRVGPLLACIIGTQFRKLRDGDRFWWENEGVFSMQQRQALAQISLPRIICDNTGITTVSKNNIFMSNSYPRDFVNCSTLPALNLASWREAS
Description: Inhibition of human recombinant myeloperoxidase by amplex red assay.

The target in data set [2] is T2, Xanthine dehydrogenase/oxidase (Homo sapiens, UniProt P47989). Briefly: Inhibition of xanthine oxidase (unknown origin) assessed as superoxide generation measured for 20 mins by luminescence analysis using 50 uM xanthine as a substrate. A digest of the protocol: (§1)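 Xanthine/xanthine oxidase served as the oxidant source to check for assay interference. The buffer and pH matched the MPO Amplex Red assay. Inhibitors were tested over a range up to 100 μM.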

Data set [3] addresses T3, Myeloperoxidase (Homo sapiens) (UniProt P05164).
T3 sequence (whole entry): T1 sequence (P05164 whole entry)
The settings on record: 6 uM.

In data set [4] the test system is Armoracia rusticana. Briefly: Inhibition of horseradish peroxidase by amplex red assay. Summed up:
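Interference counter-screen: the Amplex Red peroxidase assay was run with HRP (20 nM) in place of human MPO, across a range of compound concentrations. Points are the mean ± SEM of three determinations.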

Data set [5] in a line: Solubility of compound in water by nephelometry. In kind it is physicochemical.
The target of data set [6] is T2, Xanthine dehydrogenase/oxidase. Briefly: Inhibition of xanthine oxidase (unknown origin) assessed as superoxide generation upto 100 uM measured for 20 mins by luminescence analysis using 50 uM xanthine as a substrate. The settings on record: read-out: Imax. A digest of the protocol:
as §1

The target of data set [7] is T3, Myeloperoxidase (Homo sapiens). The conditions noted are these: 100 uM.

T2 sequence (P47989 whole entry): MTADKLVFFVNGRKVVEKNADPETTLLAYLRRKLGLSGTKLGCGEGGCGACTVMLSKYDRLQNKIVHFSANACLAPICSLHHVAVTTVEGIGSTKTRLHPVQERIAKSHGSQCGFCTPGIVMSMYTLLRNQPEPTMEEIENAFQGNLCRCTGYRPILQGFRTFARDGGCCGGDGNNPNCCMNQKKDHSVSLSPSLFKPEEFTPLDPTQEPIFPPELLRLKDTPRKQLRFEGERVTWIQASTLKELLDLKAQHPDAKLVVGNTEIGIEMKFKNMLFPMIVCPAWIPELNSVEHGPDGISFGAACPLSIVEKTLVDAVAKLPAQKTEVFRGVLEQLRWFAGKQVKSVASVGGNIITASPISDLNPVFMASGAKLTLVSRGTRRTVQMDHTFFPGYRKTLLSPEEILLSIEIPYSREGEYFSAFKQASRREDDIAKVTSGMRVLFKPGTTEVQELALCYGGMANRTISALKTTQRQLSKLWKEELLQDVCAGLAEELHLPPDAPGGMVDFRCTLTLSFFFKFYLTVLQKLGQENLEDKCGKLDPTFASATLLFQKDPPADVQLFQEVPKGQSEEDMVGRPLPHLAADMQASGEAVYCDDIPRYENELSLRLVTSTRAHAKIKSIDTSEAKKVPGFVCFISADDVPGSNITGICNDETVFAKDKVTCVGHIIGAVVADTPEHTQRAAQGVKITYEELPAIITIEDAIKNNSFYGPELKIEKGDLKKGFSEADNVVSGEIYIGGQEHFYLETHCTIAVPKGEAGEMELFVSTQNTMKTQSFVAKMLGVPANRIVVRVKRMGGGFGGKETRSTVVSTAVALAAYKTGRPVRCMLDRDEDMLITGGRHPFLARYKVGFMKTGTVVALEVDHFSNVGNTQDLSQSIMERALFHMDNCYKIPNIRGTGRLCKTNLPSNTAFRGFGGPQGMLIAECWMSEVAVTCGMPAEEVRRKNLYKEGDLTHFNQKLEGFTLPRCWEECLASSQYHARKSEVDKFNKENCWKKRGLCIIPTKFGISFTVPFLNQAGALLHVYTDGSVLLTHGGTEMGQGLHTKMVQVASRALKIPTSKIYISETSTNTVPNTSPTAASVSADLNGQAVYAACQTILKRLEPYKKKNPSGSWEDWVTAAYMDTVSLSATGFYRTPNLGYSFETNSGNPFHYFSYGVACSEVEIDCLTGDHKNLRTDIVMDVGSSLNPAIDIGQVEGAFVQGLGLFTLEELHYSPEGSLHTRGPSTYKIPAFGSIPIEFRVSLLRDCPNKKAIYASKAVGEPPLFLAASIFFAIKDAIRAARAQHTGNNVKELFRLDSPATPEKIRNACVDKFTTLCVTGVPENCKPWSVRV

With `CN(C)CCCn1c(=S)[nH]c2cc(F)c(F)cc2c1=O.Cl`, the IC50 in data set [1] (read-out: IC50) was 1.2 µM; in data set [2], “Not Active”.
For the compound `CN(C)CCCn1c(=O)[nH]c2ccccc2c1=O`, the IC50 entry in data set [1] and in data set [2] was “Not Active” each time.
Regarding `CN(C)CCCCn1c(=O)[nH]c2ccccc2c1=O`, the IC50 in data set [1] (read-out: IC50) was 10 µM; in data set [2] it was “Not Active”.
On to `NNC(=O)c1ccc(N)cc1`, for which the inhibition entry in data set [3] is “Active”.
On to `O=C(Nn1c(=S)[nH]c2ccc(F)cc2c1=O)c1cccc(F)c1`, for which, in data set [4], the inhibition entry is “inactive”.
With `CCN(CC)CCn1c(=S)[nH]c2ccccc2c1=O`, the results for the IC50 in data set [1] (read-out: IC50) and in data set [2] were 1.6 µM and “Not Active”, respectively.
On the same counts, the results for `CCn1c(=S)[nH]c2ccc(F)cc2c1=O` are 15 µM and “Not Active”.
For `CN1CCN(CCCn2c(=S)[nH]c3ccccc3c2=O)CC1` the same measures were 1.4 µM and “Not Active”.
As for `CN(C)CCCn1c(=S)[nH]c2ccc(Cl)cc2c1=O.Cl`, the IC50 in data set [1] (read-out: IC50) was 0.8 µM; in data set [2] (read-out: IC50) it was 15 µM. The compound further showed a solubility (kinetic) in data set [5] of 0.09 mg/mL. The Emax in data set [6] was found to be 71%. The inhibition entry in data set [4] was “inactive”.
For the compound `O=C(Nn1c(=S)[nH]c2cc3c(cc2c1=O)OCCO3)c1ccc(C(F)(F)F)cc1`, the IC50 in data set [1] (read-out: IC50) is 0.3 µM; in data set [2], “Not Active”.
As to `CN(C)CCCCCn1c(=O)[nH]c2ccccc2c1=O`, the concentration for half-maximal inhibition (IC50) in data set [1] (read-out: IC50) was 10 µM; in data set [2], “Not Active”.
With `CN(C)CCCCCCn1c(=S)[nH]c2ccc(F)cc2c1=O`, the IC50 in data set [1] (read-out: IC50) is greater than 20 µM; in data set [2] (read-out: IC50) it was 18 µM. For the same compound, the Emax in data set [6] turned out to be 35%.
For `CN(C)CCCn1c(=S)[nH]c2ccccc2c1=O` the same measures were 1.3 µM, 20 µM and 20%.
With `CN(C)CCCn1c(=S)[nH]c2c(Cl)cc(Cl)cc2c1=O`, the IC50 in data set [1] (read-out: IC50) is greater than 20 µM; in data set [2] it was “Not Active”.
For `O=c1c2ccccc2[nH]c(=S)n1CCCCCO`, the IC50 in data set [1] (read-out: IC50) is greater than 40 µM; in data set [2], “Not Active”.
In the case of `O=c1c2ccccc2[nH]c(=S)n1CCN1CCCCC1`, the IC50 in data set [1] (read-out: IC50) is 0.4 µM; in data set [2] it was “Not Active”.
As to `CN(C)CCCn1c(=S)[nH]c2ccc(F)cc2c1=O.Cl`, the IC50 is 0.6 µM in data set [1] (read-out: IC50) and “Not Active” in data set [2].
As to `CC(C)n1c(=S)[nH]c2cc3c(cc2c1=O)OCCO3`, the IC50 was greater than 20 µM in data set [1] (read-out: IC50) and 4.5 µM in data set [2] (read-out: IC50). Further, the Emax in data set [6] is 60%.
With `O=C(NO)c1ccccc1O`, the inhibition result in data set [7] was “Active”.
Turning to `CN(C)CCCn1c(=S)[nH]c2cc(Cl)ccc2c1=O`, the IC50 in data set [1] (read-out: IC50) stood at 8 µM; in data set [2] (read-out: IC50) it was 4 µM. The Emax in data set [6] was determined as 50%.
Consider `CN(C)CCn1c(=S)[nH]c2ccccc2c1=O`, for which the half-inhibitory concentration (IC50) in data set [1] (read-out: IC50) is 1.7 µM; in data set [2] it was “Not Active”.
